Source: ChEMBL document CHEMBL1147217, “ent-Kaurane diterpenoids from croton tonkinensis inhibit LPS-induced NF-kappaB activation and NO production” (J Nat Prod, 2003)

Tests used:
[1] = test system: RAW264.7; assay: Inhibition of LPS-induced NO production in mouse RAW264.7 cells after 24 hrs by Griess method; format: functional, cell-based; details: RAW264.7, 24 h
Summary of the method: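 RAW264.7 cells at 1 × 10^5 cells/well, 3 h incubation, then LPS (1 µg/mL) for 24 h with or without test agent. Supernatant nitrite measured as NO readout by Griess reaction (equal volume of 0.1% N-(1-naphthyl)ethylenediamine/1% sulfanilamide in 5% phosphoric acid); absorbance 570 nm. IC50 values; means ± SD of six independent experiments.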

[2] = test system: RAW264.7; assay: Cytotoxicity against mouse RAW264.7 cells upto 3 uM by MTT assay; format: cell-based
[3] = (§1) Inhibition of LPS-induced NF-kappaB activation in mouse RAW264.7 cells after 24 hrs by SEAP reporter assay; format: cell-based; details: RAW264.7, 24 h
Summary of the method: (§2)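 RAW264.7 cells carrying a reporter plasmid with eight κB copies driving SEAP; seeded 5 × 10^4 cells/well, 3 h at 37 °C, then test agent at various concentrations plus LPS (1 µg/mL) for 24 h. Supernatant heated 65 °C 5 min, mixed with SEAP buffer (diethanolamine, MgCl2, L-homoarginine) 10 min 37 °C, then p-nitrophenyl phosphate at 37 °C; A405. IC50 values; means ± SD of six independent experiments.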

[4] = test system: RAW264.7; assay: as §1; format: cell-based; summary of the method: as §2

## C=C1C(=O)[C@@]23[C@H](O)C[C@@H]4C(C)(C)CC[C@@H](OC(C)=O)[C@@]4(C)[C@@H]2CC[C@@H]1[C@H]3O
[1]
  IC50: 470 nM
[2]
  Activity: Non-toxic
[3]
  IC50: 420 nM
[4]
  Activity: Dose-dependent effect

## N=C(N)NN [PIMAGEDINE]
[1]
  IC50: 4060 nM

## C=C1C(=O)[C@]23C[C@H]1CC[C@H]2[C@]1(C)CCC[C@](C)(COC(C)=O)[C@H]1C[C@H]3O
[1]
  IC50: 210 nM
[2]
  Activity: Non-toxic
[3]
  IC50: 100 nM
[4]
  Activity: Dose-dependent effect

## C=C1C(=O)O[C@@H]2C3O[C@]3(C)CC/C=C(\C)CC[C@@H]12 (some centres undefined)
[1]
  IC50: 2010 nM
[3]
  IC50: 2340 nM

## C=C1C(=O)[C@@]23[C@H](O)C[C@@H]4[C@@](C)(COC(C)=O)CCC[C@@]4(C)[C@@H]2CC[C@@H]1[C@H]3O
[1]
  IC50: 150 nM
[2]
  Activity: Non-toxic
[3]
  IC50: 70 nM
[4]
  Activity: Dose-dependent effect

## C=C1C(=O)[C@@]23[C@H](O)C[C@@H]4C(C)(C)CCC[C@@]4(C)[C@@H]2CC[C@@H]1[C@H]3O
[1]
  IC50: 260 nM
[2]
  Activity: Non-toxic
[3]
  IC50: 110 nM
[4]
  Activity: Dose-dependent effect
